Assay results published in ChEMBL document CHEMBL4052823, “Extra Sugar on Vancomycin: New Analogues for Combating Multidrug-Resistant Staphylococcus aureus and Vancomycin-Resistant Enterococci” (J Med Chem, 2018).
Converted amounts (≈) assume the structure as drawn. The source made the active and inactive calls. No cut-off for these calls is given here.

What was measured:
[1] = tested on: Staphylococcus aureus; experiment: Antibacterial activity against vancomycin/methicillin-susceptible Staphylococcus aureus Newman […] after 24 hrs by broth microdilution method; assay type: functional
Summary of the method: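 Broth microdilution in cation-adjusted Mueller-Hinton II broth. […] Each well received ~10^5 CFU of exponential-phase bacteria and was incubated at 37 °C for 24 h. MIC was taken as the lowest concentration giving complete growth inhibition, interpreted per CLSI.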

[2] = tested on: Staphylococcus aureus; experiment: Antibacterial activity against healthcare-associated methicillin-resistant/vancomycin-intermediate Staphylococcus aureus Mu50 after 24 hrs by broth microdilution method; assay type: functional; details: Mu50, 24 h
Summary of the method: (§1)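 Broth microdilution in cation-adjusted Mueller-Hinton II broth. DMSO stocks were diluted in broth and twofold serially from 128 to 0.0625 μg/mL or lower. Each well was inoculated with ~10^5 CFU of exponential-phase bacteria and incubated at 37 °C for 24 h. MIC was the lowest concentration giving complete growth inhibition, read per CLSI. Growth controls contained broth plus DMSO.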

[3] = tested on: Enterococcus faecium; experiment: Antibacterial activity against glycopeptide-resistant Enterococcus faecium Efm-HS-0649 vanA after 24 hrs by broth microdilution method; assay type: functional; details: Efm-HS-0649, 24 h; summary of the method: as §1
[4] = tested on: Enterococcus faecium; experiment: Antibacterial activity against glycopeptide-resistant Enterococcus faecium Efm-HS-06188 vanA after 24 hrs by broth microdilution method; assay type: functional; details: Efm-HS-06188, 24 h; summary of the method: as §1
[5] = tested on: Enterococcus faecium; experiment: Antibacterial activity against glycopeptide-resistant Enterococcus faecium Efm-HS-0847 vanM after 24 hrs by broth microdilution method; assay type: functional; details: Efm-HS-0847, 24 h; summary of the method: as §1
[6] = tested on: Enterococcus faecium; experiment: Antibacterial activity against glycopeptide-resistant Enterococcus faecium Efm-HS-08257 vanM after 24 hrs by broth microdilution method; assay type: functional; details: Efm-HS-08257, 24 h; summary of the method: as §1
[7] = tested on: Enterococcus faecium; experiment: Antibacterial activity against glycopeptide-resistant Enterococcus faecium Efm-HS-vb01 vanB after 24 hrs by broth microdilution method; assay type: functional; details: Efm-HS-vb01, 24 h; summary of the method: as §1
[8] = Half life in CD1 mouse at 5 mg/kg, iv; assay type: ADME, organism-based; details: in vivo
Summary of the method: (§2)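 Fasted male CD-1 mice (18−22 g), 5 mg/kg single dose into the tail vein, 6 per group. Blood sampled at 0.25, 0.75, 2, 4, 8 and 24 h and analysed by UPLC-MS/MS. T1/2, AUClast, AUCINF_obs, CL_obs, MRTINF_obs and VSS_obs were calculated for each animal from its time−concentration curve.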

[9] = AUClast in CD1 mouse at 5 mg/kg, iv; assay type: ADME, organism-based; design: dose 5 mg/kg, route intravenous, time 0 - last; details: in vivo; summary of the method: as §2
[10] = AUC (infinity) in CD1 mouse at 5 mg/kg, iv; assay type: ADME, organism-based; design: dose 5 mg/kg, route intravenous, time infinity; details: in vivo; summary of the method: as §2
[11] = Clearance in CD1 mouse at 5 mg/kg, iv; assay type: ADME, organism-based; details: in vivo; summary of the method: as §2
[12] = MRT (infinity) in CD1 mouse at 5 mg/kg, iv; assay type: ADME, organism-based; details: in vivo; summary of the method: as §2
[13] = Volume of distribution at steady state in CD1 mouse at 5 mg/kg, iv; assay type: ADME, organism-based; details: in vivo, read-out: Vdss
Summary of the method: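 Fasted male CD-1 mice (18−22 g), 5 mg/kg single dose into the tail vein, 6 per group. T1/2, AUClast, AUCINF_obs, CL_obs, MRTINF_obs and VSS_obs were calculated for each animal from its time−concentration curve.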

[14] = tested on: Blood; experiment: Drug uptake in CD1 mouse blood at 5 mg/kg, iv; assay type: ADME, organism-based; details: in vivo; summary of the method: as §2
[15] = tested on: Staphylococcus aureus; experiment: Potency index, ratio of telavancin MIC90 to test compound MIC90 for vancomycin/methicillin-susceptible Staphylococcus aureus Newman […]; assay type: functional
[16] = tested on: Staphylococcus aureus; experiment: Antibacterial activity against methicillin-resistant Staphylococcus aureus USA300 LAC infected in BALB/c mouse assessed as mouse survival rate at 7 mg/kg, ip administered as single dose measured after 10 days relative to control; assay type: functional; details: 240 h
Summary of the method: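 Female BALB/c mice, 6−8 weeks old, were anesthetized with pentobarbital and infected retro-orbitally with ~2.35 × 10^8 CFU of exponential-phase USA300 LAC, 15 per group. A single 7 mg/kg ip dose was given 1 h after infection. Deaths were recorded daily to build survival curves.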

[17] = tested on: Staphylococcus aureus; experiment: Antibacterial activity against healthcare-associated methicillin-resistant/vancomycin-intermediate Staphylococcus aureus Mu50 infected in BALB/c mouse assessed as decrease in liver CFU levels at 7 mg/kg, ip administered twice in 24 hrs interval measured after 5 days; assay type: functional, organism-based
Summary of the method: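 Female BALB/c mice, 6−8 weeks old, were anesthetized with pentobarbital and infected retro-orbitally with ~3.8 × 10^8 CFU of exponential-phase Mu50, 12 per group. Treatment started 1 h post-infection: 7 mg/kg ip in sterile water, two doses 24 h apart. At day 5 mice were euthanized and liver homogenates plated on TSA for CFU counts. Groups were compared by two-tailed Mann−Whitney test.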

Row | SMILES | MIC90 [1] | MIC90 [2] | MIC [3] | MIC [4] | MIC [5] | MIC [6] | MIC [7] | half-life [8] | AUC(0-t) [9] | AUC(0-inf) [10] | clearance [11] | MRT inf [12] | Vd [13] | Drug uptake [14] | Ratio [15] | survival at 7 mg/kg [16] | Activity [17]
1 | CN[C@H](CC(C)C)C(=O)N[C@H]1C(=O)N[C@@H](CC(N)=O)C(=O)N[C@H]2C(=O)N[C@H]3C(=O)N[C@H](C(=O)N[C@H](C(=O)O)c4cc(O)c(CNCCO)c(O)c4-c4cc3ccc4O)[C@H](O)c3ccc(c(Cl)c3)Oc3cc2cc(c3O[C@@H]2O[C@H](CO)[C@@H](O)[C@H](O)[C@H]2O[C@H]2C[C@](C)(NCc3ccc(OCc4cccc(-c5ccccc5)c4C)c(Cl)c3)[C@H](O)[C@H](C)O2)Oc2ccc(cc2Cl)[C@H]1O | 0.12 µg/mL (≈ 0.0651 µM) | 0.5 µg/mL (≈ 0.271 µM) | 1 µg/mL (≈ 0.543 µM) | 0.5 µg/mL (≈ 0.271 µM) | 2 µg/mL (≈ 1.09 µM) | 1 µg/mL (≈ 0.543 µM) | 1 µg/mL (≈ 0.543 µM) |  |  |  |  |  |  |  |  |  | 
2 | CCCCCCCCCCNCCN[C@@]1(C)C[C@H](O[C@H]2[C@H](Oc3c4cc5cc3Oc3ccc(cc3Cl)[C@@H](O)[C@@H](NC(=O)[C@@H](CC(C)C)NC)C(=O)N[C@@H](CC(N)=O)C(=O)N[C@H]5C(=O)N[C@H]3C(=O)N[C@H](C(=O)N[C@H](C(=O)O)c5cc(O)c(CNCCO)c(O)c5-c5cc3ccc5O)[C@H](O)c3ccc(c(Cl)c3)O4)O[C@H](CO)[C@@H](O)[C@@H]2O)O[C@@H](C)[C@H]1O | 1 µg/mL (≈ 0.586 µM) | 4 µg/mL (≈ 2.35 µM) | 16 µg/mL (≈ 9.38 µM) | 16 µg/mL (≈ 9.38 µM) | 8 µg/mL (≈ 4.69 µM) | 1 µg/mL (≈ 0.586 µM) | 4 µg/mL (≈ 2.35 µM) |  |  |  |  |  |  |  |  |  | 
3 | CN[C@H](CC(C)C)C(=O)N[C@H]1C(=O)N[C@@H](CC(N)=O)C(=O)N[C@H]2C(=O)N[C@H]3C(=O)N[C@H](C(=O)N[C@H](C(=O)O)c4cc(O)cc(O)c4-c4cc3ccc4O)[C@H](O)c3ccc(c(Cl)c3)Oc3cc2cc(c3O[C@@H]2O[C@H](CO)[C@@H](O)[C@H](O)[C@H]2O[C@H]2C[C@](C)(NCc3ccc(-c4ccc(C(F)(F)F)cc4)cc3)[C@H](O)[C@H](C)O2)Oc2ccc(cc2Cl)[C@H]1O |  |  |  |  |  |  |  | 6.04 h | 64200 ng·h/mL | 67500 ng·h/mL | 1.24 mL/min/kg | 6.83 h | 0.509 L/kg | > 1 µg/mL |  |  | 
4 | CCCCCCCCCCN[C@@]1(C)C[C@H](O[C@H]2[C@H](Oc3c4cc5cc3Oc3ccc(cc3Cl)[C@@H](O)[C@@H](NC(=O)[C@@H](CC(C)C)NC)C(=O)N[C@@H](CC(N)=O)C(=O)N[C@H]5C(=O)N[C@H]3C(=O)N[C@H](C(=O)N[C@H](C(=O)O)c5cc(O)c(CN[C@H]6C(O)O[C@H](CO)[C@H](O)[C@@H]6O)c(O)c5-c5cc3ccc5O)[C@H](O)c3ccc(c(Cl)c3)O4)O[C@H](CO)[C@@H](O)[C@@H]2O)O[C@@H](C)[C@H]1O (stereo partly drawn) | 0.03 µg/mL (≈ 0.0168 µM) | 0.25 µg/mL (≈ 0.14 µM) | 8 µg/mL (≈ 4.49 µM) | 8 µg/mL (≈ 4.49 µM) | 32 µg/mL (≈ 18 µM) | 16 µg/mL (≈ 8.99 µM) | 0.5 µg/mL (≈ 0.281 µM) |  |  |  |  |  |  |  | 8 - 16 |  | 
5 | CN[C@H](CC(C)C)C(=O)N[C@H]1C(=O)N[C@@H](CC(N)=O)C(=O)N[C@H]2C(=O)N[C@H]3C(=O)N[C@H](C(=O)N[C@H](C(=O)O)c4cc(O)c(CNCCCNC(=O)[C@H](O)[C@@H](O)[C@H](O)[C@H](O)CO)c(O)c4-c4cc3ccc4O)[C@H](O)c3ccc(c(Cl)c3)Oc3cc2cc(c3O[C@@H]2O[C@H](CO)[C@@H](O)[C@H](O)[C@H]2O[C@H]2C[C@](C)(NCc3ccc(-c4ccc(Cl)cc4)cc3)[C@H](O)[C@H](C)O2)Oc2ccc(cc2Cl)[C@H]1O | 0.06 µg/mL (≈ 0.0313 µM) | 0.12 µg/mL (≈ 0.0627 µM) | 4 µg/mL (≈ 2.09 µM) | 1 µg/mL (≈ 0.522 µM) | 16 µg/mL (≈ 8.36 µM) | 8 µg/mL (≈ 4.18 µM) | 1 µg/mL (≈ 0.522 µM) |  |  |  |  |  |  |  |  |  | 
6 | CN[C@H](CC(C)C)C(=O)N[C@H]1C(=O)N[C@@H](CC(N)=O)C(=O)N[C@H]2C(=O)N[C@H]3C(=O)N[C@H](C(=O)N[C@H](C(=O)O)c4cc(O)c(CN[C@H]5C(O)O[C@H](CO)[C@H](O)[C@@H]5O)c(O)c4-c4cc3ccc4O)[C@H](O)c3ccc(c(Cl)c3)Oc3cc2cc(c3O[C@@H]2O[C@H](CO)[C@@H](O)[C@H](O)[C@H]2O[C@H]2C[C@](C)(NCc3ccc(-c4ccc(Cl)cc4)cc3)[C@H](O)[C@H](C)O2)Oc2ccc(cc2Cl)[C@H]1O (stereo partly drawn) | 0.03 µg/mL (≈ 0.0163 µM) | 0.12 µg/mL (≈ 0.0652 µM) | 2 µg/mL (≈ 1.09 µM) | 2 µg/mL (≈ 1.09 µM) | 8 µg/mL (≈ 4.35 µM) | 4 µg/mL (≈ 2.17 µM) | 0.25 µg/mL (≈ 0.136 µM) | 3.81 h | 12100 ng·h/mL | 12200 ng·h/mL | 7 mL/min/kg | 4.18 h | 1.75 L/kg | > 1 µg/mL | 8 - 16 | 93.3% | Active
